In brackets after ≈: the same amount, converted by molar mass.
Tests used:
Type in all cases: functional
Staphylococcus aureus [1] = assay: Antimicrobial activity against SCCmec type III vancomycin-intermediate Staphylococcus aureus isolate gz07030 by agar dilution method
Procedure, shortened: (§1)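 Agar-dilution MICs were measured on a subset of 200 blood MRSA isolates from China. Agents: oxacillin, rifampin, gentamicin, levofloxacin, erythromycin, vancomycin, teicoplanin, tigecycline, ceftobiprole and linezolid. Phenotype came from the PAP-AUC ratio of each isolate to S. aureus Mu3 (VSSA <0.9; hVISA 0.9 to 1.3; VISA ≥1.3), read on BHI agar with 0 to 8.0 mg/liter vancomycin after 48 h at 35°C.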

Staphylococcus aureus [2] = assay: Antimicrobial activity against SCCmec type III vancomycin-intermediate Staphylococcus aureus isolate gs07022 by agar dilution method; procedure, shortened: as §1
Staphylococcus aureus [3] = assay: Antimicrobial activity against SCCmec type III vancomycin-intermediate Staphylococcus aureus isolate b6k1642 by agar dilution method; procedure, shortened: as §1
Staphylococcus aureus [4] = assay: Antimicrobial activity against SCCmec type III vancomycin-intermediate Staphylococcus aureus isolate sh07043 by agar dilution method; procedure, shortened: as §1
Staphylococcus aureus [5] = assay: Antimicrobial activity against SCCmec type II vancomycin-intermediate Staphylococcus aureus isolate sh06024 by agar dilution method; procedure, shortened: as §1
Staphylococcus aureus [6] = assay: Antimicrobial activity against SCCmec type II vancomycin-intermediate Staphylococcus aureus isolate 6zjsau7 by agar dilution method; procedure, shortened: as §1
Staphylococcus aureus [7] = assay: Antimicrobial activity against SCCmec type III vancomycin-intermediate Staphylococcus aureus isolate b6k7974 by agar dilution method; procedure, shortened: as §1
Staphylococcus aureus [8] = assay: Antimicrobial activity against SCCmec type III vancomycin-intermediate Staphylococcus aureus isolate 13b16 by agar dilution method; procedure, shortened: as §1
Staphylococcus aureus [9] = assay: Antimicrobial activity against SCCmec type II vancomycin-intermediate Staphylococcus aureus isolate 07b63 by agar dilution method; procedure, shortened: as §1
Staphylococcus aureus [10] = assay: Antimicrobial activity against SCCmec type II vancomycin-intermediate Staphylococcus aureus isolate b2k4781 by agar dilution method; procedure, shortened: as §1
Staphylococcus aureus [11] = assay: Antimicrobial activity against SCCmec type III vancomycin-intermediate Staphylococcus aureus isolate xa07029 by agar dilution method; procedure, shortened: as §1
Staphylococcus aureus [12] = assay: Antimicrobial activity against SCCmec type III vancomycin-intermediate Staphylococcus aureus isolate b2k3421 by agar dilution method; procedure, shortened: as §1
Staphylococcus aureus [13] = assay: Antimicrobial activity against SCCmec type III vancomycin-intermediate Staphylococcus aureus isolate bd4768 by agar dilution method; procedure, shortened: as §1
Staphylococcus aureus [14] = assay: Antimicrobial activity against SCCmec type III vancomycin-intermediate Staphylococcus aureus isolate gz06051 by agar dilution method; procedure, shortened: as §1
Staphylococcus aureus [15] = assay: Antimicrobial activity against SCCmec type III vancomycin-intermediate Staphylococcus aureus isolate gz06040 by agar dilution method; procedure, shortened: as §1
Staphylococcus aureus [16] = assay: Antimicrobial activity against SCCmec type III vancomycin-intermediate Staphylococcus aureus isolate b3k5923 by agar dilution method; procedure, shortened: as §1
Staphylococcus aureus [17] = assay: Antimicrobial activity against SCCmec type III vancomycin-intermediate Staphylococcus aureus isolate 15b52 by agar dilution method; procedure, shortened: as §1
Staphylococcus aureus [18] = assay: Antimicrobial activity against SCCmec type II vancomycin-intermediate Staphylococcus aureus isolate 4sy32 by agar dilution method; procedure, shortened: as §1
Staphylococcus aureus [19] = assay: Antimicrobial activity against SCCmec type III vancomycin-intermediate Staphylococcus aureus isolate zj07028 by agar dilution method; procedure, shortened: as §1
Staphylococcus aureus [20] = assay: Antimicrobial activity against SCCmec type IV vancomycin-intermediate Staphylococcus aureus isolate 06b41 by agar dilution method; procedure, shortened: as §1
Staphylococcus aureus [21] = assay: Antimicrobial activity against SCCmec type III vancomycin-intermediate Staphylococcus aureus isolate b4k6307 by agar dilution method; procedure, shortened: as §1
Staphylococcus aureus [22] = assay: Antimicrobial activity against SCCmec type III vancomycin-intermediate Staphylococcus aureus isolate b5k3578 by agar dilution method; procedure, shortened: as §1
Staphylococcus aureus [23] = assay: Antimicrobial activity against SCCmec type II vancomycin-intermediate Staphylococcus aureus isolate 4sy39 by agar dilution method; procedure, shortened: as §1
Staphylococcus aureus [24] = assay: Antimicrobial activity against SCCmec type III vancomycin-intermediate Staphylococcus aureus isolate 11b091 by agar dilution method; procedure, shortened: as §1
Staphylococcus aureus [25] = assay: Antimicrobial activity against SCCmec type III vancomycin-intermediate Staphylococcus aureus isolate 5zjsau3 by agar dilution method; procedure, shortened: as §1
Staphylococcus aureus [26] = assay: Antimicrobial activity against SCCmec type III vancomycin-intermediate Staphylococcus aureus isolate b3k2345 by agar dilution method; procedure, shortened: as §1
Staphylococcus aureus [27] = assay: Antimicrobial activity against SCCmec type III vancomycin-intermediate Staphylococcus aureus isolate b5k3529 by agar dilution method; procedure, shortened: as §1

| Compound | MIC (Staphylococcus aureus [1]) [µg/mL] | MIC (Staphylococcus aureus [2]) [µg/mL] | MIC (Staphylococcus aureus [3]) [µg/mL] | MIC (Staphylococcus aureus [4]) [µg/mL] | MIC (Staphylococcus aureus [5]) [µg/mL] | MIC (Staphylococcus aureus [6]) [µg/mL] | MIC (Staphylococcus aureus [7]) [µg/mL] | MIC (Staphylococcus aureus [8]) [µg/mL] | MIC (Staphylococcus aureus [9]) [µg/mL] | MIC (Staphylococcus aureus [10]) [µg/mL] | MIC (Staphylococcus aureus [11]) [µg/mL] | MIC (Staphylococcus aureus [12]) [µg/mL] | MIC (Staphylococcus aureus [13]) [µg/mL] | MIC (Staphylococcus aureus [14]) [µg/mL] | MIC (Staphylococcus aureus [15]) [µg/mL] | MIC (Staphylococcus aureus [16]) [µg/mL] | MIC (Staphylococcus aureus [17]) [µg/mL] | MIC (Staphylococcus aureus [18]) [µg/mL] | MIC (Staphylococcus aureus [19]) [µg/mL] | MIC (Staphylococcus aureus [20]) [µg/mL] | other results |
| --- | --- | --- | --- | --- | --- | --- | --- | --- | --- | --- | --- | --- | --- | --- | --- | --- | --- | --- | --- | --- | --- |
| CC[C@H]1OC(=O)[C@H](C)[C@@H](O[C@H]2C[C@@](C)(OC)[C@@H](O)[C@H](C)O2)[C@H](C)[C@@H](O[C@@H]2O[C@H](C)C[C@H](N(C)C)[C@H]2O)[C@](C)(OC)C[C@@H](C)C(=O)[C@H](C)[C@@H](O)[C@]1(C)O [CLARITHROMYCIN] | 64 (≈ 85.6 µM) | 64 (≈ 85.6 µM) | 64 (≈ 85.6 µM) | > 64 | 32 (≈ 42.8 µM) | > 64 | 64 (≈ 85.6 µM) | 16 (≈ 21.4 µM) | 64 (≈ 85.6 µM) | 64 (≈ 85.6 µM) | 32 (≈ 42.8 µM) | 64 (≈ 85.6 µM) | 64 (≈ 85.6 µM) | 64 (≈ 85.6 µM) | 32 (≈ 42.8 µM) | 64 (≈ 85.6 µM) | 16 (≈ 21.4 µM) | 32 (≈ 42.8 µM) | 32 (≈ 42.8 µM) | 1 (≈ 1.34 µM) | MIC (Staphylococcus aureus [21]): 16 µg/mL (≈ 21.4 µM); MIC (Staphylococcus aureus [22]): 32 µg/mL (≈ 42.8 µM); MIC (Staphylococcus aureus [23]): 32 µg/mL (≈ 42.8 µM); MIC (Staphylococcus aureus [24]): > 64 µg/mL; MIC (Staphylococcus aureus [25]): 32 µg/mL (≈ 42.8 µM); MIC (Staphylococcus aureus [26]): 64 µg/mL (≈ 85.6 µM); MIC (Staphylococcus aureus [27]): 64 µg/mL (≈ 85.6 µM) |
| CC[C@H]1OC(=O)[C@H](C)[C@@H](O[C@H]2C[C@@](C)(OC)[C@@H](O)[C@H](C)O2)[C@H](C)[C@@H](O[C@@H]2O[C@H](C)C[C@H](N(C)C)[C@H]2O)[C@](C)(O)C[C@@H](C)C(=O)[C@H](C)[C@@H](O)[C@]1(C)O [ERYTHROMYCIN] | > 256 | > 256 | > 256 | > 256 | > 256 | > 256 | > 256 | > 256 | > 256 | > 256 | > 256 | > 256 | > 256 | 0.25 (≈ 0.341 µM) | > 256 | > 256 | 256 (≈ 349 µM) | 1 (≈ 1.36 µM) | > 256 | 128 (≈ 174 µM) | MIC (Staphylococcus aureus [21]): > 256 µg/mL; MIC (Staphylococcus aureus [22]): 2 µg/mL (≈ 2.73 µM); MIC (Staphylococcus aureus [23]): 256 µg/mL (≈ 349 µM); MIC (Staphylococcus aureus [24]): > 256 µg/mL; MIC (Staphylococcus aureus [25]): > 256 µg/mL; MIC (Staphylococcus aureus [26]): > 256 µg/mL; MIC (Staphylococcus aureus [27]): > 256 µg/mL |
| C[C@H]1COc2c(N3CCN(C)CC3)c(F)cc3c(=O)c(C(=O)O)cn1c23.C[C@H]1COc2c(N3CCN(C)CC3)c(F)cc3c(=O)c(C(=O)O)cn1c23.O [LEVOFLOXACIN] | 64 | 32 | 16 | 32 | 8 | 32 | 64 | 32 | 8 | 32 | 8 | 16 | 32 | 64 | 64 | 32 | 4 | 8 | 8 | 0.25 | MIC (Staphylococcus aureus [21]): 4 µg/mL; MIC (Staphylococcus aureus [22]): 16 µg/mL; MIC (Staphylococcus aureus [23]): 16 µg/mL; MIC (Staphylococcus aureus [24]): 32 µg/mL; MIC (Staphylococcus aureus [25]): 16 µg/mL; MIC (Staphylococcus aureus [26]): 16 µg/mL; MIC (Staphylococcus aureus [27]): 16 µg/mL |
| Cc1onc(-c2ccccc2)c1C(=O)N[C@@H]1C(=O)N2[C@@H]1SC(C)(C)[C@@H]2C(=O)O [OXACILLIN] | > 64 | 8 (≈ 19.9 µM) | > 64 | > 64 | > 64 | > 64 | > 64 | > 64 | > 64 | > 64 | > 64 | > 64 | > 64 | > 64 | 32 (≈ 79.7 µM) | > 64 | > 64 | 256 (≈ 638 µM) | > 64 | 8 (≈ 19.9 µM) | MIC (Staphylococcus aureus [21]): > 64 µg/mL; MIC (Staphylococcus aureus [22]): > 64 µg/mL; MIC (Staphylococcus aureus [23]): 256 µg/mL (≈ 638 µM); MIC (Staphylococcus aureus [24]): > 64 µg/mL; MIC (Staphylococcus aureus [25]): > 64 µg/mL; MIC (Staphylococcus aureus [26]): > 64 µg/mL; MIC (Staphylococcus aureus [27]): > 64 µg/mL |
| CO[C@H]1/C=C/O[C@@]2(C)Oc3c(C)c(O)c4c(O)c(c(/C=N/N5CCN(C)CC5)c(O)c4c3C2=O)NC(=O)/C(C)=C\C=C\[C@H](C)[C@H](O)[C@@H](C)[C@@H](O)[C@@H](C)[C@H](OC(C)=O)[C@@H]1C [RIFAMPIN] | 0.004 (≈ 0.00486 µM) | 0.008 (≈ 0.00972 µM) | 16 (≈ 19.4 µM) | 0.016 (≈ 0.0194 µM) | > 256 | 0.008 (≈ 0.00972 µM) | 256 (≈ 311 µM) | 0.008 (≈ 0.00972 µM) | 0.008 (≈ 0.00972 µM) | 0.008 (≈ 0.00972 µM) | > 256 | 0.008 (≈ 0.00972 µM) | 256 (≈ 311 µM) | > 256 | 0.008 (≈ 0.00972 µM) | 256 (≈ 311 µM) | 0.016 (≈ 0.0194 µM) | 0.008 (≈ 0.00972 µM) | ≤ 0.002 | 0.016 (≈ 0.0194 µM) | MIC (Staphylococcus aureus [21]): 256 µg/mL (≈ 311 µM); MIC (Staphylococcus aureus [22]): 0.5 µg/mL (≈ 0.608 µM); MIC (Staphylococcus aureus [23]): 0.008 µg/mL (≈ 0.00972 µM); MIC (Staphylococcus aureus [24]): 0.008 µg/mL (≈ 0.00972 µM); MIC (Staphylococcus aureus [25]): 0.008 µg/mL (≈ 0.00972 µM); MIC (Staphylococcus aureus [26]): 0.008 µg/mL (≈ 0.00972 µM); MIC (Staphylococcus aureus [27]): 0.5 µg/mL (≈ 0.608 µM) |
| GENTAMICIN | > 256 | 8 | > 256 | 128 | 256 | 256 | 256 | 256 | 64 | > 256 | 128 | 128 | 256 | 128 | 256 | 128 | 256 | 64 | > 256 | 0.25 | MIC (Staphylococcus aureus [21]): 128 µg/mL; MIC (Staphylococcus aureus [22]): > 256 µg/mL; MIC (Staphylococcus aureus [23]): 64 µg/mL; MIC (Staphylococcus aureus [24]): 256 µg/mL; MIC (Staphylococcus aureus [25]): > 256 µg/mL; MIC (Staphylococcus aureus [26]): 128 µg/mL; MIC (Staphylococcus aureus [27]): > 256 µg/mL |

Source: ChEMBL document CHEMBL1649574, “Prevalence and characterization of heterogeneous vancomycin-intermediate Staphylococcus aureus isolates from 14 cities in China” (2009)
